The list is not random: actives were taken first. Their share in the collection is about 4.7%.
MPTP block: blocks calcium-induced mitochondrial swelling; isolated mouse mitochondria, Ca2+ swelling absorbance, 30 min; inhibition, % at 10 µM; 1.4% of 360,000 active;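 active = inhibition of 50% or more, scaled per plate between neutral and stimulator controls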;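 note: 0% = DMSO wells given calcium and 100% = 1 mM EGTA wells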
SKN-1 inh: blocks SKN-1 activity in C. elegans | C. elegans VP596 Pgst-4::GFP/RFP ratio, acrylamide-induced, 24 h | inhibition, % at 21.8 µM | 0.49% of 360,000 active | AID 624304;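 active = interference check ratio from 0.5 to 1.5 plus GFP to RFP signal ratio inhibition reaching or exceeding a fixed threshold, cut at about 30% in these data, passing the limit was not always enough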
MT1-MMP act inh: inhibitors of human MT1-MMP activation; P50281; HT1080 RFP-PRO-GFP cells, GFP/RFP ratio fluorescence, overnight; percent of plate control window, DMSO zero; GFP/RFP ratio change, % at 20 µM; 0.061% of 360,000 active;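 active = GFP/RFP ratio change of at least 30% with cell ATP level not reduced by more than half and red fluorescence within 50% of control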
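Assay system: RFP-PRO-GFP reporter HT1080 cells; read-out basis: GFP/RFP fluorescence ratio; benchmarks: DMSO wells and RFP-L50D-GFP cells; doses: 20 µM single dose, 1% DMSO; schedule: overnight cell settling, then overnight compound exposure, 37 °C, 5% CO2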
GRIN3A LBD mod: modulates the human NR3A ligand-binding domain; Tm shift relative to glycine control, % at 25 µM; 2.5% of 340,000 active; NR3A LBD differential scanning fluorimetry, Tm shift; 0% = protein alone, 100% = glycine-bound protein;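 active = melting temperature shift of at least 10% of the positive control shift, at one fixed dose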
ADAM17 inh: inhibits human ADAM17; P78536; recombinant ADAM17, EDANS/DABCYL FRET peptide cleavage; inhibition, % at 6.95 µM; 0.83% of 370,000 active; AID 720648;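 active = inhibition above the mean of compounds lying between control limits plus 3 SD, set per campaign, cut at about 8.5% in these data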;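 note: 0% = DMSO-only wells as the low control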
ADAM10 inh: inhibitors of human ADAM10. O14672. recombinant ADAM10, EDANS/DABCYL FRET peptide cleavage, 3 h. inhibition, % at 7 µM. 0.62% of 370,000 active. AID 720582;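 active = inhibition above a per-campaign cutoff equal to the mean of compounds falling between control-based bounds plus 3 SD, cut at about 20% in these data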;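 note: 0% = DMSO wells while the 100% control is not disclosed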
Target sequence (O14672 214-748 limits assumed): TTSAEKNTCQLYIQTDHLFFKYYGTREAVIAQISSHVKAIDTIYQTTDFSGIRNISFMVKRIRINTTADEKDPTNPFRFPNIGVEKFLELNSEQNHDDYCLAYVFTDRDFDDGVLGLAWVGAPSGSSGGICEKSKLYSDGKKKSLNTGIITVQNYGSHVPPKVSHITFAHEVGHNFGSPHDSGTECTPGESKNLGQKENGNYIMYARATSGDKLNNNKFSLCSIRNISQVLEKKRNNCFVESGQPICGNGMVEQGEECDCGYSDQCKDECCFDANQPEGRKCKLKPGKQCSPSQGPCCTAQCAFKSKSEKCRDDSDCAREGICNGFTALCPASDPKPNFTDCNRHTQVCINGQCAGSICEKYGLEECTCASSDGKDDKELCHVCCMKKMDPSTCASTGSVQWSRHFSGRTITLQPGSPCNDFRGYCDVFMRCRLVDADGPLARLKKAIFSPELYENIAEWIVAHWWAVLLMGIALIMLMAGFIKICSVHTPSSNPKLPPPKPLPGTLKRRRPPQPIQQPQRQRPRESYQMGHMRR
ADAM10 confirm: confirmation of inhibitors of human ADAM10; shares compounds with ADAM10 inh; ADAM10 QFRET peptide cleavage, EDANS fluorescence; inhibition, % at 6.95 µM; 1% of 2,100 active; AID 743208;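 active = inhibition above about 20% chosen separately for each screening run, limit read from the data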;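 note: 0% = DMSO wells and 100% = marimastat wells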
ADAM17 counter: counter-screen for ADAM10 exosite inhibitors: inhibitors of human ADAM17 | inhibition, % at 6.95 µM | ADAM17 QFRET peptide cleavage, EDANS fluorescence | AID 743214 | shares compounds with ADAM10 inh | 0.5% of 2,100 active;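 active = mean triplicate inhibition above the solvent-only control wells' mean plus 3 SD, cut at about 12% in these data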;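 note: 0% = DMSO wells and 100% = marimastat wells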
ADAM10 ctr: inhibits human ADAM10 in ADAM17 exosite counter-screen; inhibition, % at 6.95 µM; 47% of 2,900 active; recombinant ADAM10, EDANS/DABCYL FRET peptide cleavage, 3 h; shares compounds with ADAM17 inh;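 active = mean inhibition over the triplicate runs exceeds the activity threshold set in the earlier primary screen, cut at about 20% in these data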;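 note: 0% = DMSO wells and 100% = marimastat wells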
ADAM17 confirm: human ADAM17 inhibition, confirmation; shares compounds with ADAM17 inh; recombinant ADAM17, EDANS/DABCYL QFRET peptide cleavage; inhibition, % at 6.95 µM; 65% of 2,900 active;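 active = mean inhibition across replicates above the hit cutoff set in the primary screen, cut at about 8.5% in these data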;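 note: 0% = DMSO wells and 100% = marimastat wells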
* = called active by the depositor; . = no result shown.

SMILES | MPTP block | SKN-1 inh | MT1-MMP act inh | GRIN3A LBD mod | ADAM17 inh | ADAM10 inh | ADAM10 confirm | ADAM17 counter | ADAM10 ctr | ADAM17 confirm
CCOC(=O)c1cc2sccc2n1Cc1ccccc1 | 2 | 24 | 1 | -8 | -3 | 9 | . | . | . | .
CCCC(C)C1c2c(c(C)c(C)oc2=O)Oc2c(C)c(C)oc(=O)c21 (configuration not stated) | 0 | 2 | 1 | -4 | -5 | 2 | . | . | . | .
C=CC(=O)N1C/C(=C/c2ccc(F)cc2)C(=O)/C(=C\c2ccc(F)cc2)C1 | -1 | 13 | -1 | 2 | 11* | 20* | 3 | 0 | 21* | 14*
O=C(NC(=S)N1CCCCC1c1cccnc1)c1ccc(F)cc1 (configuration not stated) | -1 | -12 | 4 | 3 | -2 | 4 | . | . | . | .
C=CCC[C@H](Cc1ccc(F)cc1)C(=O)OC[C@@H](Cc1c[nH]c2ccccc12)NC(=O)[C@H](CC=C)CC(=O)N(CCO)Cc1ccccc1 | 0 | 13 | -8 | 5 | 25* | 43* | 11 | 3 | 61* | 35*
Cc1ccc(C(=O)N2CCCC2)cc1S(=O)(=O)Nc1ccccc1 | 1 | 4 | 0 | -17 | -2 | 6 | . | . | . | .
CC(C)(C)c1ccc(OCCCN2CCC(C(O)(c3ccccc3)c3ccccc3)CC2)cc1 | . | . | . | . | 3 | 3 | . | . | . | .
O=C(CN1CCN(S(=O)(=O)c2ccc(Br)cc2)CC1)N/N=C/c1ccc(Cl)c([N+](=O)[O-])c1 | -1 | -7 | 7 | 10* | 11* | 26* | 2 | 0 | 26* | 14*
C[C@H]1CN([C@@H](C)CO)C(=O)c2cccc(NS(=O)(=O)c3ccc(F)cc3)c2O[C@H]1CN(C)Cc1ccc(Cl)c(Cl)c1 | -2 | 5 | -5 | -9 | 9.2* | 20* | 5 | 1 | 28* | 15*
CN(CC(=O)NC1CCN(Cc2ccccc2)CC1)S(=O)(=O)c1ccc(Cl)cc1 | 1 | 20 | 1 | 1 | -4 | -6 | . | . | . | .
N#C/C(=C/c1ccc(N2CCOCC2)o1)c1nc2ccccc2[nH]1 | -1 | 39 | -91 | -1 | -38 | -105 | . | . | . | .
O=[N+]([O-])c1cc(C(F)(F)F)ccc1NCCc1c[nH]c2ccc(O)cc12 | 3 | 8 | 22 | 29* | 13* | 31* | 5 | 1 | 27* | 14*
CCOC(=O)c1ccc(NC(=O)C2CCCN(S(=O)(=O)c3ccc(F)cc3)C2)cc1 (configuration not stated) | -4 | 7 | -3 | -7 | 8.8* | 25* | 1 | 1 | 17 | 13*
S=c1nc(-c2sccc2OCc2ccc(Cl)cc2Cl)[nH][nH]1 | 1 | 10 | -1 | -2 | 11* | 20* | 9 | 4 | 10 | 13*
COc1ccc(NS(=O)(=O)c2ccc(NC(=S)NC(=O)C(C)C)cc2)cc1 | 1 | 20 | -2 | -11 | 12* | 30* | 1 | 1 | 11 | 9.1*
CC(C)(C)OC(=O)N1CCC[C@H]1c1nnc(SCc2c(F)cccc2Cl)o1 | 1 | 12 | -1 | 1 | -1 | 7 | . | . | . | .
Cc1ccc(N(CC(=O)N2CCN(c3ccc(F)cc3)CC2)S(=O)(=O)c2c(C)noc2C)cc1 | -1 | -10 | 1 | 0 | 0 | 3 | . | . | . | .
Cc1ccc(C)c(OCC(=O)N(C)CC(=O)Nc2ccc(Cl)c(C(F)(F)F)c2)c1 | 3 | -6 | 15 | 12* | 8.8* | 23* | 4 | 0 | 31* | 17*
CCOC(=O)c1c(NC(=O)CN2C(=O)NC(C)(c3ccc(OC(F)F)cc3)C2=O)sc(C)c1C (configuration not stated) | 0 | 9 | -3 | 3 | 11* | 22* | 19 | 6 | 34* | 20*
COc1ccc(-c2csc(C)n2)cc1Br | -3 | 14 | 0 | -3 | -2 | 1 | . | . | . | .
C=CC[C@H](CC(=O)N(CCO)Cc1ccccc1)C(=O)N[C@@H](COC(=O)[C@@H](CC=C)Cc1ccc(F)cc1)Cc1c[nH]c2ccccc12 | 0 | -7 | -13 | 1 | 14* | 37* | 7 | 3 | 45* | 25*
C(=N\Nc1nc(N2CCCC2)nc(N2CCCC2)n1)/c1ccccc1OCc1ccccc1 | 1 | 5 | -2 | 1 | 0 | 4 | . | . | . | .
COc1cc(/C=C/C(=O)O)ccc1OS(=O)(=O)c1cc(Br)ccc1C | -1 | -10 | -1 | 3 | 0 | 7 | . | . | . | .
CC#CCOCC1CNC(=O)O1 (configuration not stated) | -2 | 15 | 6 | . | -1 | -19 | . | . | . | .
C=CC[C@@H](CC(=O)N(CCO)Cc1ccccc1)C(=O)N[C@H](COC(=O)[C@@H](CC=C)Cc1ccc(F)cc1)c1ccccc1 | 1 | 6 | -18 | -1 | 15* | 34* | 9 | 4 | 33* | 17*
SMILES | MPTP block | SKN-1 inh | MT1-MMP act inh | GRIN3A LBD mod | ADAM17 inh | ADAM10 inh | ADAM10 confirm | ADAM17 counter | ADAM10 ctr | ADAM17 confirm
Cc1ccc(NC(=O)CN(Cc2ccco2)Cc2ccccc2O)cc1C | 4 | 0 | -10 | -11 | 14* | 28* | 4 | 1 | 30* | 14*
COc1cccc(C(=O)Nc2nc(-c3ccncc3)cs2)c1 | 2 | -6 | 2 | -17 | -4 | 0 | . | . | . | .
Cn1c(SCc2ccccc2)nnc1-c1c[nH]c2ccccc12 | -1 | -2 | 3 | -9 | -3 | -15 | . | . | . | .
Cc1csc(SCC(=O)Nc2nc(-c3ccccc3)cs2)n1 | 0 | 0 | 3 | -7 | 12* | 22* | 0 | 1 | 19 | 14*
Cc1cccc(NC(=S)NNc2ncc(C(F)(F)F)cc2Cl)c1 | 24 | 5 | 2 | -1 | 13* | 21* | 2 | 0 | 1 | 1
OC[C@@H]1CN(Cc2ccc(-c3ccccc3)cc2)C[C@H](n2cnc3c(NCc4ccc(F)cc4)ncnc32)O1 | 2 | 7 | -2 | . | 8.9* | 23* | 6 | 4 | 29* | 18*
Cc1nnc(NC(=O)C2CC(=O)N(Cc3ccccc3)C2)s1 (configuration not stated) | 0 | -4 | 2 | 2 | -2 | 3 | . | . | . | .
CCOC(=O)C1=CN(Cc2cccc(F)c2)S(=O)(=O)NC1CCc1ccccc1 (configuration not stated) | 4 | 10 | -2 | -5 | 12* | 21* | 9 | 3 | 51* | 20*

Assay outcomes deposited in PubChem by several laboratories.
